The target of test [1] is T1, Vasopressin V2 receptor (Homo sapiens, UniProt P30518). Put plainly: Binding affinity to SNAP-tagged vasopressin V2 receptor expressed in HEK293 cells after 1 hr by TR-FRET assay. In kind it is cell-based. An outline of the steps:
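HEK 293T cells electroporated with SNAP-tag–V2R and grown 48 h. Receptor labeled 1 h at 37 °C with SNAP-Lumi4-Tb (100 nM) or SNAP-RED (300 nM), then washed. Rising fluorescent-ligand concentrations added and incubated overnight at 4 °C. TR-FRET read with excitation 340 nm, emission 620/665 nm. Nonspecific binding taken with 10 μM unlabeled ligand. Kd from saturation, three experiments in triplicate.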

Test [2] addresses T1, Vasopressin V2 receptor. In words: Antagonist activity at human vasopressin V2 receptor expressed in CHO cells assessed as inhibition of AVP-induced cAMP accumulation after 30 mins by TR-FRET based HTRF assay. In kind it is functional, cell-based. In short, it runs like this: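 CHO cells stably expressing human V2R, 5 × 10^3 per well on polyornithine, used 24 h after seeding. Incubated 30 min at 37 °C with compound (10−12 to 10−5 M) plus phosphodiesterase inhibitor RO 201724 0.1 mM. Antagonist mode run with 1 nM AVP. Cells lysed and cAMP read by HTRF (TR-FRET). Kact/Kinact from three independent experiments in triplicate, mean ± SEM.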
On the technique in general: cAMP levels reflect the balance of adenylyl cyclase and phosphodiesterase activity.

The target in a further test is T2, Vasopressin V1b receptor (Homo sapiens, UniProt P47901).
T2 sequence (P47901 whole entry): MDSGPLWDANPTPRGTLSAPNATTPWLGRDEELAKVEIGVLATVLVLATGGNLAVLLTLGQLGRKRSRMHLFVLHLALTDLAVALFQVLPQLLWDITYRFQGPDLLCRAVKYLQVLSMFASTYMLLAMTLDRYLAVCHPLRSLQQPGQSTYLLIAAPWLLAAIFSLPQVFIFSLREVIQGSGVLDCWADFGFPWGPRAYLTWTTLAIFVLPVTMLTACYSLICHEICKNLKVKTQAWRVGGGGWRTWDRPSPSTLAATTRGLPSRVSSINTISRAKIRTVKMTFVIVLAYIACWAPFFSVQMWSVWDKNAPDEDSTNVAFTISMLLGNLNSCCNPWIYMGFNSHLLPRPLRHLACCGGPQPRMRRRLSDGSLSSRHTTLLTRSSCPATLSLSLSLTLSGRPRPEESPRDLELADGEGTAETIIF
Put plainly: Displacement of [3H]-AVP from human vasopressin V1b receptor expressed in CHO cells after 30 mins. In kind it is cell-based. (Loss of bound radioactivity is the signal in a displacement assay; it reports binding, not function.)

For test [3], the target named is T1, Vasopressin V2 receptor. Put plainly: Binding affinity to SNAP-tagged vasopressin V2 receptor expressed in COS7 cells assessed as interaction with vasopressin V2/V1a receptor dimer after 1 hr by FRET assay. It counts as cell-based. The conditions noted are these: COS-7. In short, it runs like this:
(§1)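 Cos7 cells expressing SNAP-V1a, SNAP-V2 or both, 50000 cells/well. Incubated overnight at 4 °C with one donor plus one acceptor fluorescent ligand, each near its Kd. Signal given as %ΔF from the 665/620 ratio (excitation 335 nm) against mock cells. Receptor expression measured by SNAP-Lumi4-Tb labeling (100 nM, 1 h, room temperature), read at 620 nm.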

The target of test [4] is T1, Vasopressin V2 receptor. Put plainly: Displacement of [3H]-AVP from human vasopressin V2 receptor expressed in CHO cells after 30 mins. It counts as cell-based.
In test [5] the target is T3, Vasopressin V1a receptor (Homo sapiens, UniProt P37288). In words: Displacement of [3H]-AVP from human vasopressin V1a receptor expressed in CHO cells after 30 mins. It counts as cell-based.
Target sequence in this assay (P37288 whole entry): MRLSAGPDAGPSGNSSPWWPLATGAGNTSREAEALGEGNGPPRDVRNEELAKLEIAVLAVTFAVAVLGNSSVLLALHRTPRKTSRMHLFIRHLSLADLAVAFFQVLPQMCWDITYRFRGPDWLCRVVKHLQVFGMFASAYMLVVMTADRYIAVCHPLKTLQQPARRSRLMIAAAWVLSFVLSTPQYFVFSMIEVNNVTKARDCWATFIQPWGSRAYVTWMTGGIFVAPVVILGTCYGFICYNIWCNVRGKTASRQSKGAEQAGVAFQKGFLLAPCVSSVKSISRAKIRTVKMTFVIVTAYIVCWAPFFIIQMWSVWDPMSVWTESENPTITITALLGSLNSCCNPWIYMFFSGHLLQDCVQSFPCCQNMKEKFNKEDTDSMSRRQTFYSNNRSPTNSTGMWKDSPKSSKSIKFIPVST
In test [6] the target is T1, Vasopressin V2 receptor. Put plainly: Binding affinity to SNAP-tagged vasopressin V2 receptor expressed in COS7 cells after 1 hr by FRET assay. In kind it is cell-based. Conditions: COS-7. In short, it runs like this: as §1
A further test is filed under the species Homo sapiens. In words: Selectivity ratio of Ki for human oxytocin receptor to Ki for human vasopressin V2 receptor.
Test [7] deals with T1, Vasopressin V2 receptor. Put plainly: Agonist activity at human vasopressin V2 receptor expressed in CHO cells assessed as cAMP accumulation after 30 mins by TR-FRET based HTRF assay. In kind it is functional, cell-based. In short, it runs like this:
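CHO cells stably expressing human V2R, 5 × 10^3 per well on polyornithine, used 24 h after seeding. Cells lysed and cAMP read by HTRF (TR-FRET). Kact/Kinact from three independent experiments in triplicate, mean ± SEM.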

For test [8], the target named is T4, Vasopressin V1b receptor (Homo sapiens) (UniProt P47901).
T4 sequence (whole entry): T2 sequence (P47901 whole entry)
Put plainly: Displacement of [3H]-AVP from human vasopressin V1b receptor expressed in CHO cells at 10 uM after 30 mins. In kind it is cell-based. In short, it runs like this: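 Human OTR, V1aR or V1bR membranes from CHO cells, [3H]-AVP displacement with compound at a single 10 μM concentration, 30 min at 30 °C in Tris-HCl pH 7.4/MgCl2/BSA buffer.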

The target in test [9] is T5, Oxytocin receptor (Homo sapiens, UniProt P30559).
T5 sequence (P30559 whole entry): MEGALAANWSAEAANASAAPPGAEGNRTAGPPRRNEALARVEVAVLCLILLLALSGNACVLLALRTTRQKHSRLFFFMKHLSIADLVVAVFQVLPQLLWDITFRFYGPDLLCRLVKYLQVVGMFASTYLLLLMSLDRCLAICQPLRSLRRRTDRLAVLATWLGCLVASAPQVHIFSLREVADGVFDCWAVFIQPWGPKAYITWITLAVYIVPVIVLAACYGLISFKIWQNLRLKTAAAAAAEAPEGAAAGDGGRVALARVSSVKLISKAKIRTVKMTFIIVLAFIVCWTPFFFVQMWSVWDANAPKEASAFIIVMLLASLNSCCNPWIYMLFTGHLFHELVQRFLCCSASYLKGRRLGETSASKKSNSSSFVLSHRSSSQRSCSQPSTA
Put plainly: Displacement of [3H]-AVP from human oxytocin receptor expressed in CHO cells after 30 mins. It counts as cell-based.

In test [10] the target is T6, Muscarinic acetylcholine receptor M1 (Homo sapiens, UniProt P11229).
T6 sequence (P11229 whole entry): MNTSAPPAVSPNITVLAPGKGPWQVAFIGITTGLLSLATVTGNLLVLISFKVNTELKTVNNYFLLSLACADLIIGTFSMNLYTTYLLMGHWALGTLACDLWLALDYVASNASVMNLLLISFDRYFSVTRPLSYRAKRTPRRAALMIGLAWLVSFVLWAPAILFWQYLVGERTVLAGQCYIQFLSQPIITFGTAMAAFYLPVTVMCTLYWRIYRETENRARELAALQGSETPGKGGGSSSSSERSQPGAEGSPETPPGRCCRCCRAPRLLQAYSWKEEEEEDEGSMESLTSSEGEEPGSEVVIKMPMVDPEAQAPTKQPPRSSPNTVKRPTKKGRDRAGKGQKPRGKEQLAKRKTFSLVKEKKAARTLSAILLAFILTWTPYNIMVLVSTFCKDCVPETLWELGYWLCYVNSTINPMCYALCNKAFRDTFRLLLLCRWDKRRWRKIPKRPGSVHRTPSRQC
Put plainly: Binding affinity to human muscarinic M1 receptor.

The target of test [11] is T3, Vasopressin V1a receptor. Put plainly: Binding affinity to SNAP-tagged vasopressin V1a receptor expressed in COS7 cells assessed as interaction with vasopressin V2/V1a receptor dimer after 1 hr by FRET assay. It counts as cell-based. The conditions noted are these: COS-7. An outline of the steps:
as §1
Target sequence in this assay (P37288 whole entry, looked up): as the sequence (P37288 whole entry) above

Test [12] addresses T3, Vasopressin V1a receptor. Put plainly: Binding affinity to SNAP-tagged vasopressin V1a receptor expressed in COS7 cells after 1 hr by FRET assay. In kind it is cell-based. Conditions: COS-7. An outline of the steps: as §1
Target sequence in this assay (P37288 whole entry, looked up): as the sequence (P37288 whole entry) above
A short description of test [13]: Binding affinity to vasopressin V2 receptor in rabbit kidney membranes. In kind it is cell membranes, Oryctolagus cuniculus, Membrane.
The target in test [14] is T3, Vasopressin V1a receptor. In words: Binding affinity to vasopressin V1a receptor. An outline of the steps:
(§2)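 Membranes (5 μg protein) from CHO cells stably expressing human V2R, V1aR, V1bR or OTR. Incubated 30 min at 30 °C in 50 mM Tris-HCl pH 7.4, 5 mM MgCl2, 1 mg/mL BSA with [3H]-AVP (1−2 nM) and competitor from 100 pM to 100 μM. Nonspecific binding with 10 μM AVP. GF/C filtration; Ki by nonlinear least-squares regression. Triplicate, at least three membrane batches.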
Target sequence in this assay (P37288 whole entry): as the sequence (P37288 whole entry) above

Test [15] concerns the target T5, Oxytocin receptor. Put plainly: Binding affinity to oxytocin receptor. An outline of the steps:
as §2

In test [16] the target is Vasopressin V2 receptor (Oryctolagus cuniculus). In words: Binding affinity to vasopressin V2 receptor.

Structures are written as SMILES. The source made the active and inactive calls. The calls are words filed in the database; no cut-off is given here.

T1 sequence (P30518 whole entry): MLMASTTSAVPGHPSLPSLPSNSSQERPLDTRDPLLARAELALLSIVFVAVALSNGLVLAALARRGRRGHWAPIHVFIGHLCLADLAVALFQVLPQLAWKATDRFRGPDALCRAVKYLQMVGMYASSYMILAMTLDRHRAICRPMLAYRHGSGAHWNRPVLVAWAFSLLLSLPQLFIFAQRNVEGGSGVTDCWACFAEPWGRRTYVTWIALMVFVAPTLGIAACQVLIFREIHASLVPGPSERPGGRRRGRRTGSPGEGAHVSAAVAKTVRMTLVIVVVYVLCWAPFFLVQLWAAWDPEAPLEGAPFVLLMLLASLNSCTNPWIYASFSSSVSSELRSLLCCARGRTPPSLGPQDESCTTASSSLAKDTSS

With `CCN1/C(=C/C=C/C=C/C2=[N+](CC)c3ccc(S(=O)(=O)[O-])cc3C2(C)C)C(C)(CCCC(=O)NCCn2cc(CNC(=O)CCC(=O)NC3CCCN(C(=O)c4ccc(NC(=O)c5ccccc5-c5ccccc5)cc4)c4ccccc43)nn2)c2cc(S(=O)(=O)O)ccc21` (centres undefined), on Vasopressin V2 receptor [1], the Kd (usually a measure of binding affinity in units of concentration) was 1.38 nM. In addition, at Vasopressin V2 receptor [2], the antagonist dissociation constant (Kb) (in general, the affinity of an antagonist, worked out from how it opposes an agonist) amounted to 0.1 nM. The inhibition – broadly, the relative decrease from the control value, in per cent – on Vasopressin V2 receptor [2] was “Dose-dependent effect”; in test [8] it was less than 50%. Also, the Ki (usually the dissociation constant of the complex between target and ligand, obtained from inhibition or displacement) at Vasopressin V1b receptor is more than 10000 nM; on Vasopressin V2 receptor [4] it was 5.69 nM; at Vasopressin V1a receptor [5], 621 nM; on Oxytocin receptor [9] it was 184 nM. Also, the outcome at Vasopressin V2 receptor [3] and on Vasopressin V2 receptor [6] was Active. The Ratio Ki in the test filed under Homo sapiens was 32. In addition, at Vasopressin V2 receptor [7], the outcome was inactive.
Turning to `O=C(CCC1=[N+]2C(C=C1)Cc1ccc(-c3cccs3)n1[B-]2(F)F)NCCCCCCN1CCN(CC(=O)N2c3ccccc3C(=O)Nc3cccnc32)CC1` (centres undefined), in [10], the Ki came to 8.8 nM.
Consider `COc1ccc(C[C@@H](NC(=O)CCc2ccc(O)cc2)C(=O)N[C@@H](Cc2ccccc2)C(=O)N[C@@H](CCC(N)=O)C(=O)N[C@@H](CC(N)=O)C(=O)N[C@@H](CCCNC(=N)N)C(=O)N2CCC[C@H]2C(=O)N[C@@H](CCCCNC(=O)CCCCC2(C)C(/C=C/C=C/C=C3\N(CCCS(=O)(=O)O)c4ccc(S(=O)(=O)[O-])cc4C3(C)C)=[N+](CCCS(=O)(=O)O)c3ccc(S(=O)(=O)O)cc32)C(N)=O)cc1` (some centres undefined), for which the result on Vasopressin V1a receptor [11] and on Vasopressin V1a receptor [12] was Active.
With `Cc1ccccc1C(=O)Nc1ccc(C(=O)N2CCCCc3ccccc32)cc1`, at Vasopressin V2 receptor [2], the inhibition entry is “Dose-dependent effect”. In addition, the Ki was 7.2 nM in test [13]; 2.68 nM at Vasopressin V2 receptor [4]; 8.1 nM on Vasopressin V1a receptor [14]; 30 nM on Oxytocin receptor [15]; 7.2 nM in test [16]. Besides, the outcome on Vasopressin V2 receptor [7] was inactive.
As to `O=C(Nc1ccc(C(=O)N2CCCCc3ccccc32)cc1)c1ccccc1-c1ccccc1`, at Vasopressin V2 receptor [2], the inhibition result is “Dose-dependent effect”. Also, the Ki was determined as 7.6 nM in [13], 14.1 nM at Vasopressin V1a receptor [14], 63 nM at Oxytocin receptor [15] and 7.5 nM in test [16]. The outcome on Vasopressin V2 receptor [7] was inactive.
Consider `O=C(CCC1=[N+]2C(C=C1)Cc1ccc(-c3cccs3)n1[B-]2(F)F)NCCN1CCN(CC(=O)N2c3ccccc3C(=O)Nc3cccnc32)CC1` (centres undefined), for which, in [10], the Ki is more than 1000 nM.

The values are drawn from ChEMBL document CHEMBL2169837 (J Med Chem, 2012).
